APJ antag: APJ receptor antagonism; CHO-K1 APJ beta-arrestin complementation, luminescence; inhibition, % at 20 µM; actives 0.32% (n = 330,000); AID 2521;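 active = inhibition above about 40% at 20 µM, limit read from the data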;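 note: cells challenged with 10 nM apelin-13 agonist together with compound; plate controls were apelin-13 plus DMSO wells for no effect and DMSO wells lacking apelin-13 for full effect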
APJ ag: agonists of human APJ apelin receptor. P35414. CHO-K1 APJ PathHunter beta-arrestin, luminescence; 0% DMSO wells, 100% apelin. activation, % at 20 µM. actives 0.11% (n = 330,000). AID 2520;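 active = activation more than six SD over the plate average, tested at 20 µM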;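 note: 0% = DMSO alone and 100% = apelin-13 at 10 nM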
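assay system = CHO-K1 APJ beta-arrestin complementation cell line | input = cell density 1000 per well | dosing = compound 20 µM once, DMSO 1% | timing = compound 90 min 25 °C, reagent 1 h | measured by = luminescence from split beta-galactosidase complementation, Galacton Star/Emerald II substrate | read-out basis = APJ agonist activity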
CXCR6 block: CXCR6 (human) receptor inhibition; CHO-K1 PathHunter CXCR6 beta-arrestin, luminescence; inhibition, % at 20 µM; actives 0.36% (n = 360,000); in the data active = inhibition above about 34%, passing the limit was not always enough;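 note: antagonist mode with CXCL16 agonist at 10 nM final; 0% = 10 nM CXCL16 with DMSO and 100% = unstimulated wells without agonist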
Target sequence (O00574 whole entry, looked up): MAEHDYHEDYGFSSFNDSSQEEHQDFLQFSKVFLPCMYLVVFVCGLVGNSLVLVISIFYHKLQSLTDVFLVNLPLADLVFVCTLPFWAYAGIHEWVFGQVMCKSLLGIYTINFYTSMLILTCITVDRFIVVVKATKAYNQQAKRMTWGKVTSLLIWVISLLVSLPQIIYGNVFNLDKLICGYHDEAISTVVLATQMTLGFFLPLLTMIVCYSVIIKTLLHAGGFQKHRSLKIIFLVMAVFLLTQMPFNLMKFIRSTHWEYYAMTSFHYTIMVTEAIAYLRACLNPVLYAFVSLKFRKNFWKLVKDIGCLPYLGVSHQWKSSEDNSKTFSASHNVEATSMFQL
EBI2 antag: EBI2 (human) antagonism; EBI2 beta-arrestin recruitment, luminescence, 7a,25-OHC stimulated; inhibition, % at 5 µM; actives 0.81% (n = 360,000); AID 651636; in the data active = inhibition above about 38%;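 note: enzyme fragment complementation signal reports receptor beta-arrestin coupling in cells; 0% = agonist plus DMSO wells and 100% = wells without agonist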
Target sequence (P32249 whole entry, looked up, the tested form may be a part): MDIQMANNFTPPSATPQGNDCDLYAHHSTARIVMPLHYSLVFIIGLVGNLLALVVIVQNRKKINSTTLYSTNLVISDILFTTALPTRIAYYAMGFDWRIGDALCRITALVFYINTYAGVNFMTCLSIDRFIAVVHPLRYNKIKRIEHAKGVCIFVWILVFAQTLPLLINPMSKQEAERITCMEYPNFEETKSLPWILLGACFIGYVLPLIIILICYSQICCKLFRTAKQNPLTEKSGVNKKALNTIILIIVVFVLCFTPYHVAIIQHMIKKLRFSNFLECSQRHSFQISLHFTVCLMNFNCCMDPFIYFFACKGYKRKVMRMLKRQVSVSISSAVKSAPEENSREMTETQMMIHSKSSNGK
CCR6 antagonist: CCR6 (human) receptor antagonism; P51684; CHO-K1 CCR6 PathHunter beta-arrestin, luminescence, CCL20-stimulated; inhibition, % at 20 µM; actives 0.49% (n = 340,000);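 active = compounds whose inhibition of the agonist-driven luminescence signal at 20 µM reaches about 50%, limit read from the data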;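 note: cells stimulated with CCL20 at 14 nM final; plate controls were DMSO with CCL20 for no effect and DMSO without agonist for full effect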
EBI2 antag conf: EBI2 (human) antagonism, single concentration confirmation; actives 29% (n = 2,400); inhibition, % at 5 µM; EBI2 beta-arrestin luminescence, 7a,25-OHC antagonism; shares compounds with EBI2 antag; AID 651997;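 active = inhibition of at least 50%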
EBI2 ag: EBI2 agonism counter-screen. shares compounds with EBI2 antag. EBI2-expressing cells, agonist mode, luminescence, 60 min; 0% vehicle, 100% 7α,25-dihydroxycholesterol control. activation, % at 5 µM. 2,400 tested, under 10 active;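 active = activation of at least 50%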
bGal cs: beta-galactosidase inhibition counter-screen. AID 652176. actives 1% (n = 2,400). shares compounds with EBI2 antag. inhibition, % at 5 µM. purified beta-galactosidase, luminescent Galacton Star, 15 min;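 active = replicate-average signal at least 3 plate SD below neutral wells, shown as high inhibition, flagging enzyme-inhibiting false positives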;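 note: 0% = DMSO wells with enzyme and 100% = wells lacking enzyme; higher means stronger loss of beta-gal luminescence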
Starred values were filed as active, the others as inactive; · = not tested or not shown. Most compounds without a hit are left out; they make up all but 1.5% or so of the library.

SMILES | APJ antag | APJ ag | CXCR6 block | EBI2 antag | CCR6 antagonist | EBI2 antag conf | EBI2 ag | bGal cs
COC(=O)N/N=C/c1ccc(-c2cccc(Cl)c2)o1 | -20 | -1 | -2 | -4 | -2 | · | · | ·
O=C(Nc1cnn(Cc2ccc(F)cc2)c1)c1cnccn1 | 14 | -2 | 10 | -9 | -12 | · | · | ·
Cc1nc(CS(=O)(=O)c2ccccc2)cc(Sc2ccccc2Cl)n1 | 22 | -3 | -3 | 43 | -8 | · | · | ·
Cc1ccc(NC(=O)c2ccc(NS(=O)(=O)c3c(C)noc3C)cc2)cc1C | 8 | 2 | -3 | 48* | 13 | 12 | 3 | -12
C[N+](C)(C)CCC(=O)N1C/C(=C/c2ccccc2)C(=O)/C(=C\c2ccccc2)C1 | · | · | 8 | 3 | 13 | · | · | ·
CCOc1ccc(-n2c(-c3ccco3)nc3c(cnn3-c3ccc(C)cc3)c2=O)cc1 | -8 | -1 | 10 | 47* | 6 | 19 | 1 | 6
Cc1ccc(CS(=O)(=O)c2ncc(Cl)c(C(=O)Nc3nnc(C(C)C)s3)n2)cc1 | -15 | 0 | -9 | 38 | 2 | · | · | ·
COc1ccc(S(=O)(=O)N2CCN(C(=O)c3cc(-c4ccc(C)cc4)n[nH]3)CC2)cc1 | -21 | -3 | 4 | 74* | 9 | 49 | 2 | 3
O=C(/C=C/c1ccc(Br)cc1)NCc1cccs1 | -19 | 1 | -1 | 65* | 13 | 48 | 0 | 4
C#CCOCCOCCOCCNc1nc(N2CCN(C(=O)CCCCCCCCCCNC(=O)Cn3cc(CCCCCN)nn3)CC2)nc(N2CCN(C(=O)CCCCCCCCCCNC(=O)[C@H]([C@@H](C)CC)n3cc(CCCCN=C(N)N)nn3)CC2)n1 | 22 | 17 | 40 | -7 | -27 | · | · | ·
O=C(NCCS(=O)(=O)c1ccc(Br)cc1)c1ccccc1 | 9 | -10 | -15 | -6 | 1 | · | · | ·
Cc1cc(C)c(S(=O)(=O)N2CCN(C(=O)CCOc3ccccc3C)CC2)c(C)c1 | -4 | -3 | 0 | 81* | 7 | 46 | 2 | 8
O=C(c1ccc(-c2ccccc2)cc1)N1CCN(C(=O)c2ccco2)CC1 | 8 | -3 | -1 | 72* | 5 | 35 | 2 | 7
COc1cc(-c2nnc(SCc3c(F)cccc3Cl)o2)cc(OC)c1OC | 2 | -2 | -2 | 42* | 8 | 47 | 1 | 0
COc1ccc(-n2c(N)c(C(=O)NCc3ccco3)c3nc4ccccc4nc32)cc1 | 4 | -2 | 3 | 19 | 16 | · | · | ·
Cc1ccc(CNC(=O)c2oc3ccc(S(=O)(=O)N4CCOCC4)cc3c2C)cc1 | -8 | 9 | -5 | 35 | -4 | · | · | ·
Cc1[nH]c2ccc(-c3nnc(SCC(=O)N4CCCc5ccccc54)o3)cc2c1C | -11 | 2 | 1 | 51* | 12 | 47 | 3 | 5
O=[N+]([O-])c1ccc(-c2cnc(SCc3ccccc3Cl)[nH]2)cc1 | 2 | -6 | -4 | 28 | 26 | · | · | ·
COc1ccccc1N(C(=O)c1ccncc1)c1nc(-c2ccc([N+](=O)[O-])cc2)cs1 | -3 | 6 | -9 | 55* | 7 | 74* | 1 | 1
Cc1ccc(C(=O)N2CCN(Cc3nc4sc5c(c4c(=O)[nH]3)CCCC5)CC2)cc1 | 4 | -1 | 0 | 44* | -7 | 12 | -1 | -13
CSc1ccc(/C=N/NC(=O)CN2CCN(Cc3ccccc3Cl)CC2)cc1 | 0 | -1 | -6 | 61* | 8 | 46 | 1 | 6
COc1ccc(CCNC(=O)c2cccc(C(=O)NCCc3ccc(OC)cc3)n2)cc1 | 7 | 6 | 10 | 50* | 10 | 38 | 0 | -23
O=[N+]([O-])c1sccc1CS(=O)(=O)c1ccccc1 | -15 | 4 | 2 | 1 | -3 | · | · | ·
CN[C@H]1C[C@H]2c3cc(N4CCN(C)CC4)ccc3CCN2C(=O)[C@H]1[C@H](C)O | · | · | 3 | -2 | · | · | · | ·
CCn1c(SCC(=O)N/N=C/c2ccc(C)o2)nnc1-c1ccccc1 | -7 | -1 | 10 | 51* | -4 | 25 | 3 | 3
SMILES | APJ antag | APJ ag | CXCR6 block | EBI2 antag | CCR6 antagonist | EBI2 antag conf | EBI2 ag | bGal cs
CC(=O)c1ccc(NC(=O)C(C)n2nc(-c3ccccc3)c3cc(Cl)ccc32)cc1 (stereo unspecified) | 13 | 1 | -7 | 44* | 0 | 7 | -1 | -7
CN1C(=O)[C@@](O)(CC(=O)c2ccccc2)c2cc(Br)ccc21 | · | · | · | 2 | · | · | · | ·
COC(=O)C1CCN(C(=O)/C=C/c2ccc(OC)cc2)CC1 | -1 | -3 | -1 | 87* | 7 | 76* | 2 | -2
OCCCNc1cc(-c2ccccc2)nc2cc(-c3ccc(F)cc3)nn12 | -10 | 3 | -4 | 55* | -14 | 49 | -1 | -6
CN(C)c1ccc(C(=O)/C=C/c2ccc(Br)cc2)cc1 | -10 | 0 | 8 | 86* | 14 | 64* | -1 | -21
CC(=O)Nc1ccc(S(=O)(=O)N2CCC(C(=O)c3ccc(Cl)cc3)CC2)cc1 | -2 | 3 | -1 | 54* | 9 | 19 | 2 | 9
CCc1nc2ccc(C(=O)NCCOc3ccc(OC)cc3)cn2c1N(C)Cc1ccc(N(C)C)cc1 | · | · | 16 | 49* | · | 23 | -1 | -8
COc1ccc(C(=O)/C=C/c2ccc(OC(=O)c3cc(OC)c(OC)c(OC)c3)cc2)cc1 | -8 | -2 | 3 | 45* | 17 | 10 | 1 | 8
Cc1cccc(Oc2ncnc(N)c2[N+](=O)[O-])c1C | 7 | -10 | -1 | 0 | 2 | · | · | ·
C[C@@H]1CN([C@H](C)CO)C(=O)c2cccc(NC(=O)NC3CCCCC3)c2O[C@@H]1CN(C)C(=O)Nc1ccc(C(F)(F)F)cc1 | 0 | -1 | -6 | 72* | -1 | 46 | -1 | -11
O=C(COc1ccccc1)N1CCN(C(=O)c2cccc(F)c2)CC1 | -10 | -2 | 3 | 30 | -14 | · | · | ·
O=C1NC[C@@H](CCCCN2C[C@H](Cc3ccc(O)cc3)N(CCc3ccccc3)C(=O)C2=O)N(Cc2ccccc2)C1=O | · | · | -4 | -2 | · | · | · | ·
CCN(CC)S(=O)(=O)c1cccc(-c2nnc(SCCOc3ccccc3C)o2)c1 | 12 | -7 | 0 | 50* | 18 | 35 | 0 | -1
O=C(NNc1c2ccccc2nc2ccccc12)c1ccccc1O | 27 | -5 | 26 | 26 | 43 | · | · | ·
COc1ccc(CCNC(=O)c2cnc3ccccc3n2)cc1 | 0 | -1 | -3 | -3 | 16 | · | · | ·
Cc1ccc(C(=O)N2CCC(C(=O)c3ccc(Cl)cc3)CC2)cc1 | 4 | -2 | 5 | 61* | 5 | 41 | 1 | 12
